From ChEMBL document CHEMBL1127484, “5-Aryl-3-(alkylthio)-4H-1,2,4-triazoles as selective antagonists of strychnine-induced convulsions and potential antispastic agents” (J Med Chem, 1994)
Calls of active or inactive are those of the source.

Columns and labels:
Rattus norvegicus [1] = test: Effect of compound on reflux function in spinal transected rats at 20 mg/Kg; format: functional
Summary of the method: (§1)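 Spinal-transected rats, 5-10 weeks post-transection. Hind-limb activity recorded by transducer. Output integrated over the first 3 s after leg pull (stretch-evoked reflex function) and over the next 57 s (spontaneous hyperreflexia). Sessions were run before and after ip dosing. Test agent given as suspension in distilled H2O/1% Tween 80, or as solution in distilled H2O. Data expressed as % of control; paired t test or least-squared-means comparisons.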

[2] = target: T1, GABA-A receptor; anion channel (Rattus norvegicus) (UniProt O09028+P15431+P18506+P18508+P19969+P20236+P23574+P23576+P28471+P28473+P30191+P62813+P63079+P63138+Q91ZM7+Q9ES14); test: In vitro displacement of [35S]TBPS at GABA-A picrotoxin convulsant site in rat cortical membranes at 100 uM (Inactive); format: cell membranes; conditions: Membrane
[3] = target: Gamma-aminobutyric acid receptor subunit gamma-1 (Rattus norvegicus) (UniProt P23574); test: Enhancement of 1 uM muscimol-stimulated 36Cl- uptake into rat cerebellar membrane; format: functional; conditions: Cerebellum
Gamma-aminobutyric acid receptor subunit gamma-1 (Rattus norvegicus), sequence (P23574 whole entry): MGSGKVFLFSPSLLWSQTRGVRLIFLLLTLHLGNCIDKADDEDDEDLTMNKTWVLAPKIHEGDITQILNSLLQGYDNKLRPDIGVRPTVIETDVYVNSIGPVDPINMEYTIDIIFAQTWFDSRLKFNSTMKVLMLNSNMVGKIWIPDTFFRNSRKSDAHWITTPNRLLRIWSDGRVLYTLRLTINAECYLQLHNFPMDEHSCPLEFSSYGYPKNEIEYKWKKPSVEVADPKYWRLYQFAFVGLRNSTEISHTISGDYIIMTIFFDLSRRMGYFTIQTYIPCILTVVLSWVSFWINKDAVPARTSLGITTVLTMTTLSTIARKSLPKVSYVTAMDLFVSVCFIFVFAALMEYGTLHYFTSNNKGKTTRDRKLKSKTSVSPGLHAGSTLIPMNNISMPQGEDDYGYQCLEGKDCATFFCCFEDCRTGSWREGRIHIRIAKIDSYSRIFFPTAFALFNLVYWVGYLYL
Summary of the method: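 Rat cerebellar membrane vesicles (adult male Sprague-Dawley) in HEPES/Tris buffer, pH 7.5. Preincubated on ice for 15 min with vehicle (0.2% DMSO) or 10 μM compound, then 5 min at 34 °C. 36Cl uptake run for 3 s with 1 μM muscimol and stopped by ice-cold 100 μM picrotoxin buffer plus filtration. Muscimol-stimulated uptake = uptake minus uptake without muscimol, in nmol/mg protein/3 s. Mean ± SEM, n = 3; Student's t test.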

Rattus norvegicus [4] = test: Effect of compound on […] function in spinal transected rats at 10 mg/Kg; format: functional; summary of the method: as §1
Rattus norvegicus [5] = test: Effect of compound on reflux function in spinal transected rats at 40 mg/Kg; format: functional; summary of the method: as §1
Rattus norvegicus [6] = test: Effect of compound on hyperreflexia in spinal transected rats at 20 mg/Kg; format: functional; summary of the method: as §1
[7] = Dose encompassing the 50% lethal effect was recorded when administered intraperitoneally in mice; format: ADME, organism-based; conditions: mouse, in vivo, ip
Summary of the method: (§2)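 Deaths were recorded over the 7 days after dosing. The estimated LD50 was taken as the dose range spanning 50% lethality.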

[8] = target: T1, GABA-A receptor; anion channel (Rattus norvegicus); test: In vitro displacement of [3H]flunitrazepam at GABA-A benzodiazepine site in rat cortical membranes at 100 uM (Inactive); format: cell membranes; conditions: Membrane
Rattus norvegicus [9] = test: Effect of compound on hyperreflexia in spinal transected rats at 10 mg/Kg; format: functional; summary of the method: as §1
[10] = target: T1, GABA-A receptor; anion channel (Rattus norvegicus); test: In vitro displacement of [3H]muscimol from GABA-A receptor in rat cortical membranes at 100 uM (Inactive); format: cell membranes; conditions: Membrane
[11] = target: GABA B receptor (Rattus norvegicus) (UniProt Q9Z0U4+O88871); test: In vitro displacement of [3H]baclofen at GABA-B receptor in rat cortical membranes at 100 uM (Inactive); format: cell membranes; conditions: Membrane
Mus musculus [12] = test: Effective dose required for antagonist activity against 3-mercaptopropionic-acid induced seizures in mice when administered intraperitoneally; format: functional; conditions: ip
Summary of the method: (§3)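 CD-1 male mice (18–26 g), groups of 5 or 10, housed individually, dosed ip in distilled H2O or H2O/Tween 80. Convulsant given 30 min later. Strychnine sulfate 2.7 mg/kg ip: protection = no tonic extension >15 min. MES 50 mA, 0.2 s, corneal: no tonic hind-limb extension. PTZ 60 mg/kg iv: no clonic seizures for 2 min. MPA 100 mg/kg iv: no seizures for 5 min. ED50 by quantal analysis from ≥4 doses, ≥10 mice each.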

Mus musculus [13] = test: Effective dose required for antagonist activity against maximal electroshock induced seizures in mice when administered intraperitoneally; format: functional; conditions: ip; summary of the method: as §3
Mus musculus [14] = test: Effective dose required for antagonist activity against pentylenetetrazole-induced seizures in mice when administered intraperitoneally; format: functional; conditions: ip; summary of the method: as §3
Rattus norvegicus [15] = test: Effect of compound on reflux function in spinal transected rats at 5 mg/Kg; format: functional; summary of the method: as §1
Rattus norvegicus [16] = test: Effect of compound on hyperreflexia in spinal transected rats at 40 mg/Kg; format: functional; summary of the method: as §1
Mus musculus [17] = test: Effective dose required for antagonist activity against maximal electroshock induced seizures in mice when administered intraperitoneally; Range is 100-200; format: functional; conditions: ip; summary of the method: as §3
Mus musculus [18] = test: Effective dose required for antagonist activity against strychnine induced seizures in mice when administered intraperitoneally; format: functional; conditions: ip; summary of the method: as §3
Mus musculus [19] = test: Effective dose required for antagonist activity against pentylenetetrazole-induced seizures in mice when administered intraperitoneally; Range is 50-100; format: functional; conditions: ip; summary of the method: as §3
[20] = Dose encompassing the 50% lethal effect was recorded when administered intraperitoneally in mice; Range is 400-800; format: ADME, organism-based; conditions: mouse, in vivo, ip; summary of the method: as §2
Mus musculus [21] = test: Effective dose required for antagonist activity against 3-mercaptopropionic-acid-induced seizures in mice when administered intraperitoneally; Range 100-200; format: functional; conditions: ip; summary of the method: as §3
Mus musculus [22] = test: Effective dose required for antagonist activity against pentylenetetrazole-induced seizures in mice when administered intraperitoneally; Range 100-200; format: functional; conditions: ip; summary of the method: as §3
Mus musculus [23] = test: Effective dose required for antagonist activity against pentylenetetrazole-induced seizures in mice when administered intraperitoneally; Range is 100-200; format: functional; conditions: ip; summary of the method: as §3
[24] = Dose encompassing the 50% lethal effect was recorded when administered intraperitoneally in mice; 400-800; format: ADME, organism-based; conditions: mouse, in vivo, ip; summary of the method: as §2
Mus musculus [25] = test: Effective dose required for antagonist activity against pentylenetetrazole-induced seizures in mice when administered intraperitoneally; 100-200; format: functional; conditions: ip; summary of the method: as §3

SMILES | LD50 [7] [mg/kg] | ED50 (Mus musculus [12]) [mg/kg] | ED50 (Mus musculus [13]) [mg/kg] | ED50 (Mus musculus [14]) [mg/kg] | ED50 (Mus musculus [18]) [mg/kg] | other results
Cn1c(-c2ccccc2)nnc1S(C)(=O)=O | > 800 | > 200 | > 200 | 55 | – | Control (Rattus norvegicus [1]): 114%; Displacement [2]: inactive; Uptake (nM 3s-1 (mg of protein)-1) [3]: 3.82; Control (Rattus norvegicus [4]): 116%; Control (Rattus norvegicus [5]): 87%; Control (Rattus norvegicus [6]): 78%; Displacement [8]: inactive; Control (Rattus norvegicus [9]): 46%; Displacement [10]: inactive; Displacement [11]: inactive; Control (Rattus norvegicus [15]): 101%; Control (Rattus norvegicus [16]): 43%
CC[S+]([O-])c1nnc(-c2ccccc2F)n1C (centres undefined) | > 800 | > 200 | – | > 200 | 32.7 | ED50 (Mus musculus [17]): 200 mg/kg
Cn1c(-c2ccccc2F)nnc1S(C)(=O)=O | > 800 | > 100 | > 100 | > 100 | 17.6 | –
Cn1nc(S(C)(=O)=O)nc1-c1ccccc1 | > 800 | > 200 | > 200 | > 200 | > 200 | –
COc1ccc(-c2nnc(S(C)(=O)=O)n2C)cc1 | > 800 | > 200 | > 200 | > 200 | > 200 | –
CSc1nc(-c2ccc(Cl)cc2)nn1C | > 800 | > 200 | > 200 | – | > 200 | ED50 (Mus musculus [19]): 100 mg/kg
O=C1NC(=O)C(c2ccccc2)(c2ccccc2)N1 [PHENYTOIN] | – | 89 | 25.9 | > 32 | > 200 | –
Cn1c(-c2ccccc2F)nnc1[S+](C)[O-] (centres undefined) | > 800 | > 200 | > 200 | 57.9 | 20 | –
Cn1c(-c2cccc(F)c2)nnc1S(C)(=O)=O | > 800 | > 200 | > 200 | > 200 | 12.1 | –
COc1ccc(-c2nnc(SC)n2C)cc1 | – | > 100 | > 100 | > 100 | > 100 | LD50 [20]: 800 mg/kg
Cn1c(-c2cccs2)nnc1S(C)(=O)=O | > 800 | > 200 | > 200 | > 200 | > 200 | –
CSc1nnc(-c2ccccc2Cl)n1C | – | > 50 | > 50 | > 50 | > 50 | LD50 [20]: 800 mg/kg
CSc1nnc(-c2ccccc2)n1C | > 800 | – | > 200 | – | 37.8 | ED50 (Mus musculus [21]): 200 mg/kg; ED50 (Mus musculus [22]): 200 mg/kg
CSc1nnc(-c2cccs2)n1C | – | > 100 | > 100 | > 100 | 34.1 | LD50 [20]: 800 mg/kg
Cn1nc(-c2ccc(Cl)cc2)nc1S(C)(=O)=O | > 800 | > 200 | > 200 | > 200 | > 200 | –
Cc1ccc(-c2nnc(S(C)(=O)=O)n2C)cc1 | > 800 | > 200 | > 200 | > 200 | > 200 | –
Cn1c(-c2cccc3ccccc23)nnc1S(C)(=O)=O | > 800 | > 200 | > 200 | > 200 | > 200 | –
CC[S+]([O-])c1nnc(-c2ccccc2)n1C (centres undefined) | > 800 | > 200 | > 200 | – | – | ED50 (Mus musculus [23]): 200 mg/kg
CSc1nnc(-c2cccc(F)c2)n1C | > 800 | > 200 | > 200 | > 200 | 13.8 | –
Cn1nc(-c2cccc(F)c2)nc1S(C)(=O)=O | – | > 100 | > 100 | > 100 | > 100 | LD50 [20]: 800 mg/kg
CCSc1nnc(-c2ccccc2)n1C | – | > 200 | > 200 | – | > 200 | LD50 [24]: 800 mg/kg; ED50 (Mus musculus [25]): 200 mg/kg
